High-throughput results: PubChem, several laboratories
Apaf-1 inh: blocks human Apaf-1 apoptosome activity; O14727; reconstituted apoptosome caspase-3 activity, DEVD-Rh110 fluorescence; inhibition, % at 20 µM; 330,000 compounds, 0.71% hits; active = inhibition of at least 40% at 20 µM
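System: reconstituted apoptosome with Apaf-1, cytochrome c, caspase-9, procaspase-3, dATP; Signal: Rh110 fluorescence intensity; Schedule: 30 min compound preincubation, 50 min activation, room temperature; Reagent: cytochrome c trigger plus (Z-DEVD)2-Rh110 caspase-3 substrate.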
GASC-1 inh: inhibitors of human GASC-1 (JMJD2C) demethylase | 330,000 compounds, 0.069% hits | inhibition, % at 2.35 µM | Q9H3R0 | GST-JMJD2C(1-420) H3K9me3 demethylation, DELFIA europium;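 active = more than half of a compound's replicate wells show inhibition beyond 50%, single wells judged on their own value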;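 also: signal counts dimethyl H3K9 product captured on neutravidin plate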
PAD4 inh: PAD4 (human) enzyme inhibition; Q9UM07; AID 485272; inhibition, % at 6.36 µM; recombinant PAD4, RCA probe fluorescence polarization; 330,000 compounds, 0.41% hits;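 active = percent inhibition above a cutoff equal to the mean of all tested compounds plus 3 SD, cut at about 15% in these data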
GSTO1 counter: GSTO1 inhibition, counter-screen for RBBP9 inhibitors; P78417; recombinant GSTO1, activity-based probe fluorescence polarization; inhibition, % at 5.96 µM; 300,000 compounds, 1.1% hits;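 active = inhibition above the campaign mean inhibition plus 3 SD, cut at about 35% in these data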
TDP2 inh: blocks human TDP2 phosphodiesterase activity. O95551. recombinant TDP2, T5PNP hydrolysis, p-nitrophenol absorbance 415 nm. inhibition, % at 12.8 µM. 370,000 compounds, 0.34% hits. AID 720702;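 active = inhibition above the mean of all tested compounds plus 3 SD, set per campaign, cut at about 25% in these data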
Target sequence (O95551 whole entry, looked up): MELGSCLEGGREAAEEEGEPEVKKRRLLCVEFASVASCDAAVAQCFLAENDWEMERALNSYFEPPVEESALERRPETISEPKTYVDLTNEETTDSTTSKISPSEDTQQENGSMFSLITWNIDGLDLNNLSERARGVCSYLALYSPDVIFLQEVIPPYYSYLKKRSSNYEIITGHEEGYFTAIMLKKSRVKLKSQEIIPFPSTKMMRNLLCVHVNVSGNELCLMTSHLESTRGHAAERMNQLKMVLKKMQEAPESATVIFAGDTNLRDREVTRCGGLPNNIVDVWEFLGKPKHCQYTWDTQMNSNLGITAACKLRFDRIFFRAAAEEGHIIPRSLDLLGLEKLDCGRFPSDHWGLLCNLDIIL
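Assay system: Recombinant human TDP2 | Quantity: 120 nM TDP2 per well | Incubation: 2 h at 37 °C | Signal: Epi absorbance | Evaluation: Percent inhibition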
Apaf-1 inh conf2: Apaf-1 inhibition, single-dose confirmed. shares compounds with Apaf-1 inh. reconstituted apoptosome, caspase-3 DEVD-Rh110 fluorescence. inhibition, % at 20 µM. 1,800 compounds, 25% hits. AID 504614;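 active = mean inhibition of at least 40% at 20 µM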
Rh110 quench: Rh110 signal interference in Apaf-1 inhibitor counter-screen; shares compounds with Apaf-1 inh; Rh110 fluorescence interference, quenched caspase reaction; activation (fluorescence interference), % at 20 µM; 1,800 tested, under 10 active;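 active = signal rise of 40% or more at 20 µM, treated as a fluorescence artifact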
Fluor interf inh: counter-screen for Apaf-1 inhibitors: fluorescence interference, dose response. 460 tested, under 10 active. IC50, µM. fluorescence interference counterscreen, Apaf-1 assay format. shares compounds with Apaf-1 inh; call rule not given here
Each line names hits and unclear results; the compound was inactive in the other large screens (follow-up assays come after a bar, where shown). Most compounds without a hit are left out; they make up all but 1.6% or so of the library.

C#CCOCCOCCOCCNc1nc(N2CCN(C(=O)CCCCCCCCCCNC(=O)[C@H]([C@@H](C)CC)n3cc(CCCCN=C(N)N)nn3)CC2)nc(N2CCN(C(=O)CCCCCCCCCCNC(=O)[C@H](CCCCN)n3cc(C)nn3)CC2)n1	Apaf-1 inh 73.2 (no result: TDP2 inh) | Apaf-1 inh conf2 63.4 | Rh110 quench inactive | Fluor interf inh inactive
COc1ccc(-c2cc(NC(=O)Cc3c[nH]c4ccccc34)ccc2Nc2cccnc2)c(OC)c1	none (no result: Apaf-1 inh, GASC-1 inh, PAD4 inh, GSTO1 counter)
C#CCOCCOCCOCCNc1nc(N2CCOCC2)nc(N2CCN(C(=O)CCCCCCCCCCNC(=O)[C@@H](CCC(=O)O)n3cc(CCCCCN)nn3)CC2)n1	none
C#CCOCCOCCOCCNc1nc(N2CCN(C(=O)CCCCCCCCCCNC(=O)Cn3cc(CCCCCN)nn3)CC2)nc(N2CCN(C(=O)CCCCCCCCCCNC(=O)[C@H]([C@@H](C)CC)n3cc(CCCCN=C(N)N)nn3)CC2)n1	Apaf-1 inh 85.4 (no result: GASC-1 inh, TDP2 inh) | Apaf-1 inh conf2 69.1 | Rh110 quench inactive | Fluor interf inh inactive
Cc1ccccc1CC(=O)Nc1nnc(-c2cccnc2)s1	none (no result: Apaf-1 inh, GASC-1 inh, PAD4 inh, GSTO1 counter)
COc1cccc(/C=C2\CC3(OC(=O)c4ccc(Cl)cc4)CCCN2C3)c1 (stereo not drawn)	none (no result: Apaf-1 inh, GASC-1 inh, PAD4 inh, GSTO1 counter)
C#CCOCCOCCOCCNc1nc(N2CCN(C(=O)CCCCCCCCCCNC(=O)Cn3cc(C[C@@H](C)O)nn3)CC2)nc(N2CCN(C(=O)CCCCCCCCCCNC(=O)[C@H](CCCN=C(N)N)n3cc(C[C@@H](C)CC)nn3)CC2)n1	Apaf-1 inh 62.0 (no result: TDP2 inh) | Apaf-1 inh conf2 inactive | Rh110 quench inactive
COCCCNC(=O)C1CCN(S(=O)(=O)c2ccc3[nH]c(=O)oc3c2)CC1	none (no result: Apaf-1 inh, GASC-1 inh, PAD4 inh, GSTO1 counter)
C#CCOCCOCCOCCNc1nc(N2CCN(C(=O)CCCCCCCCCCNC(=O)[C@H](CCCCN)n3cc(CCCC(=O)O)nn3)CC2)nc(N2CCN(C(=O)CCCCCCCCCCNC(=O)[C@@H]([C@H](C)O)n3cc(C)nn3)CC2)n1	none (no result: TDP2 inh)
C#CCOCCOCCOCCNc1nc(N2CCN(C(=O)CCCCCCCCCCNC(=O)[C@H]([C@@H](C)CC)n3cc(CCCCCN)nn3)CC2)nc(N2CCN(C(=O)CCCCCCCCCCNC(=O)[C@H](CCCCN)n3cc(CCCC(=O)O)nn3)CC2)n1	Apaf-1 inh 55.7 (no result: GASC-1 inh, TDP2 inh) | Apaf-1 inh conf2 inactive | Rh110 quench inactive
C#CCOCCOCCOCCNc1nc(N2CCN(C(=O)Cn3cc(CCCN=C(N)N)nn3)CC2)nc(N2CCN(C(=O)[C@H]([C@@H](C)CC)n3cc(CCCCN)nn3)CC2)n1	none (no result: GASC-1 inh)
C#CCOCCOCCOCCNc1nc(N2CCN(C(=O)Cn3cc(CCCN=C(N)N)nn3)CC2)nc(N2CCN(C(=O)Cn3cc(CC(C)O)nn3)CC2)n1 (stereo not drawn)	none (no result: Apaf-1 inh, GASC-1 inh, PAD4 inh, GSTO1 counter)
C#CCOCCOCCOCCNc1nc(N2CCN(C(=O)CCCCCCCCCCNC(=O)Cn3cc(CCCCCN)nn3)CC2)nc(N2CCN(C(=O)CCCCCCCCCCNC(=O)Cn3cc(CCCCCN)nn3)CC2)n1	Apaf-1 inh 65.0 (no result: GASC-1 inh, TDP2 inh) | Apaf-1 inh conf2 50.6 | Rh110 quench inactive | Fluor interf inh inactive
C#CCOCCOCCOCCNc1nc(N2CCN(C(=O)CCCCCCCCCCNC(=O)[C@@H](CCC(=O)O)n3cc(CCCCCN)nn3)CC2)nc(N2CCN(C(=O)CCCCCCCCCCNC(=O)[C@H]([C@@H](C)CC)n3cc(CCCCCN)nn3)CC2)n1	Apaf-1 inh 61.5 (no result: GASC-1 inh, TDP2 inh) | Apaf-1 inh conf2 inactive | Rh110 quench inactive
C#CCOCCOCCOCCNc1nc(N2CCN(C(=O)CCCCCCCCCCNC(=O)Cn3cc(C[C@@H](C)O)nn3)CC2)nc(N2CCN(C(=O)CCCCCCCCCCNC(=O)[C@@H](CCC(=O)O)n3cc(CCCCCN)nn3)CC2)n1	Apaf-1 inh 51.9 (no result: GASC-1 inh) | Apaf-1 inh conf2 inactive | Rh110 quench inactive
